Where two headings read alike, the source gives them in different places.
What was measured:
[1] = molecular target: VcAer2 [165–678]; experiment: O2 and CO titrations of purified VcAer2 [165–678]; format: binding, Vibrio cholerae; conditions: read-out: Kd(CO)
How it was run: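 Truncated receptor was expressed in E. coli BT3388 in LB Lennox with 0.5 µg ml−1 thiamine and 25 µg ml−1 ALA, induced with 600 µM IPTG, then Ni-NTA purified. Heme content was assessed on 5 µM purified protein. Kd(O2) and Kd(CO) came from linear interpolation between unliganded Fe2+ and liganded (Fe2+-O2, Fe2+-CO) absorption spectra. Averaged over 2–8 experiments and rounded to whole numbers.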

[2] = test system: PaAer2/BT3388 cells; conditions: PaAer2 in E. coli; ref Watts et al., 2011; cited from earlier work
[3] = molecular target: PaPAS (Pseudomonas aeruginosa Aer2 PAS domain); conditions: read-out: Kd(CO), ref Garcia et al., 2017; cited from earlier work
[4] = test system: VcAer2/BT3388 cells; experiment: Behavioral assay; format: cell-based, E. coli; conditions: full-length VcAer2; 200 µM or 1 mM IPTG; with or without 25 µg ml^−1 ALA
How it was run: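 Full-length receptor expressed in chemoreceptorless E. coli BT3388 grown at 30 °C in tryptone broth with 0.5 µg ml−1 thiamine (± 25 µg ml−1 ALA). Induced at OD600 0.2–0.25 for 2 h with 200 µM or 1 mM IPTG. Gas perfusion chamber toggled between air (20.9% O2) and N2. For CO, 30 s N2 then 10 s CO (>99%). Percent tumbling scored for all motile cells per field at 800×. Repeated ≥2 times on ≥2 occasions.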

[5] = test system: PAS2 [165–282] W276 mutant peptides; experiment: Gas binding to purified PAS2 [165–282] W276 mutant peptides; parameters: species or system Vibrio cholerae; conditions: PAS2 peptides containing W276C, L and V
[6] = molecular target: VcAer2 PAS2 [165–282]; experiment: O2 and CO titrations of purified PAS2 peptide; format: binding, Vibrio cholerae; conditions: read-out: Kd(CO); PAS2 [165–282] peptide
How it was run: (§1)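 PAS1 [38–157] or PAS2 [165–282] peptides came from E. coli BT3388 grown in LB Lennox with 0.5 µg ml−1 thiamine and 25 µg ml−1 ALA, induced with 600 µM IPTG and Ni-NTA purified. Heme-bound protein was quantified by pyridine hemochrome assay to standardize PAS-heme concentration. Kd(O2) and Kd(CO) were estimated by linear interpolation between unliganded Fe2+ and Fe2+-O2 or Fe2+-CO spectra. Averaged over 2–8 experiments, rounded to whole numbers.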

[7] = test system: PAS1 [38–157] mutant peptides; experiment: Gas binding to purified PAS1 [38–157] mutant peptides; parameters: species or system Vibrio cholerae
[8] = molecular target: VcAer2 PAS1 [38–157]; experiment: O2 and CO titrations of purified PAS1 peptide; format: binding, Vibrio cholerae; conditions: read-out: Kd(CO); PAS1 [38–157] peptide
How it was run: as §1

[9] = molecular target: V. cholerae Aer2 PAS1 [1–164] peptide (V. cholerae O1 JBK 70); experiment: SEC
[10] = molecular target: V. cholerae Aer2 PAS1 [38–157] peptide (V. cholerae O1 JBK 70); experiment: SEC
[11] = molecular target: V. cholerae Aer2 PAS1 [38–157] peptide (V. cholerae O1 JBK 70); experiment: SEC; remark: listed apart in the source
[12] = molecular target: V. cholerae Aer2 PAS2 [165–282] peptide (V. cholerae O1 JBK 70); experiment: SEC
[13] = molecular target: V. cholerae Aer2 PAS2 [165–282] peptide (V. cholerae O1 JBK 70); experiment: SEC; remark: listed apart in the source
[14] = molecular target: V. cholerae Aer2 PAS 1–2 [1–282] peptide (V. cholerae O1 JBK 70); experiment: SEC

In the case of `[C-]#[O+]` [CO, carbon monoxide], the Kd [1] is listed as 2 µM, the “cells tumbling in the presence of gas” value [2] is listed as ~ 98% and the Kd [3] is listed as 2 µM. The “behavioral response to gas” value [4] was “did not respond”, the CO binding [5] was “bound CO” and the Kd [6] was 5 µM. For the same compound, the “CO binding affinity relative to WT” value ([7]; PAS1-W151C, F, G, P, S, T and V) was “WT affinities”, the “CO binding affinity relative to WT” value ([7]; PAS1-W151L) was “WT affinities” and the “CO binding affinity relative to WT” value ([7]; PAS1-Y119L) was “WT O2 and CO affinities”. The CO binding ([7]; PAS1-Y119L/W151L) was “bound heme and CO” and the Kd [8] was 7 µM.
With “V. cholerae Aer2 PAS1 [1–164] peptide (domain or fragment)” the stoichiometry N [9] was 2.
Compound “V. cholerae Aer2 PAS1 [38–157] peptide (domain or fragment)” has a stoichiometry N [10] of 2 and a stoichiometry N [11] of 2.
Compound “V. cholerae Aer2 PAS2 [165–282] peptide (domain or fragment)” has a stoichiometry N [12] of 2 and a stoichiometry N [13] of 2.
With “V. cholerae Aer2 PAS 1–2 [1–282] peptide (domain or fragment)” the stoichiometry N [14] was 2.

— article PMC6214802 (Molecular microbiology, 2018)
